An excerpt weighted towards active compounds, which were near 4.6% of everything screened.
TAAR1 agonist: agonists of human TAAR1; Q96RJ0; AID 624467; activation, % at 3 µM; 0.99% of 360,000 active; CHO RD-HGA16 TAAR1, Fluo-8 calcium fluorescence; vehicle wells 0%, saturating PEA agonist 100%;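 active means activation above the mean activation of all test compounds in the run plus 3 SD, cut at about 38% in these data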
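Benchmarks: low control DMSO, high control PEA (EC100); System: CHO RD-HGA16 cells carrying human TAAR1 plus Gα16; Detection: Fluo-8 fluorescence, 5 s baseline then 140 s kinetic read; Schedule: 17-24 h plating, Fluo-8 75 min 37 °C, 30 min RT; Read-out basis: % activation from peak over basal fluorescence ratio, DMSO-to-PEA scaled.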
OX1R antag-1: blocks the human orexin 1 receptor; CHO/OX1R cells, Fluo-8 calcium fluorescence, orexin A; inhibition, % at 5 µM; AID 434989; O43613; 0.43% of 330,000 active;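 active means inhibition above its plate's threshold, mean inhibition of all tested compounds on the plate plus 3 SD, cut at about 37% in these data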;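 further: 0% = orexin A challenge wells and 100% = SB-334867-A antagonist wells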
Target sequence (O43613 whole entry, looked up): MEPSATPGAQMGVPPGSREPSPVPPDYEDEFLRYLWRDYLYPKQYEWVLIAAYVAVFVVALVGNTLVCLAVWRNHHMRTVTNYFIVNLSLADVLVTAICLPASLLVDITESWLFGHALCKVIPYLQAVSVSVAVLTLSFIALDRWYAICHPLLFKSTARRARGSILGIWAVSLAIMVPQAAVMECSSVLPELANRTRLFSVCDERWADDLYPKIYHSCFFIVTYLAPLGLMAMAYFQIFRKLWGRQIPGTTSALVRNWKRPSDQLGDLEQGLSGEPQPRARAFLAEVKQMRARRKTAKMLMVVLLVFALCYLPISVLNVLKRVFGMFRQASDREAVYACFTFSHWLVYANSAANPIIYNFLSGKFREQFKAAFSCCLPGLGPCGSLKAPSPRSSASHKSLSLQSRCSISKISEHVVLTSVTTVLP
OX1R antag-2: antagonists of human orexin 1 receptor (OX1R). O43613. OX1R-expressing cells, FRET antagonist read-out. inhibition, % at 6.6 µM. 1.8% of 330,000 active. AID 485270; in the data active means inhibition mostly above about 38%, no sharp cut-off; inactive means mostly below about 40%;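 further: 0% = agonist challenge alone and 100% = reference antagonist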
CHO parental Ca: signal in parental CHO cells, OX1R antagonist counter-screen. parental CHO-K1, ATP-induced calcium, Fluo-8 fluorescence. inhibition, % at 5.6 µM. 0.63% of 330,000 active. AID 463079;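 active means inhibition above that plate's mean sample inhibition plus 3 SD, cut at about 26% in these data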;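 further: 0% = ATP-challenged DMSO wells and 100% = DMSO wells without ATP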
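Assay system – parental CHO cells · Reagent – ATP stimulus · Detection – intracellular calcium via Fluo-8 no-wash fluorescent dye · Evaluation – percent inhibition of ATP-evoked calcium rise, normalized to controls · Controls – ATP wells versus no-ATP DMSO wells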
TAAR1 antag: human TAAR1 antagonism; Q96RJ0; CHO RD-HGA16 TAAR1, Fluo-8 calcium fluorescence, antagonist; inhibition, % at 3 µM; 1.5% of 360,000 active;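 active means inhibition above a per-plate cutoff, the mean inhibition of test compounds on that plate plus 3 SD, cut at about 49% in these data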;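 further: 0% = DMSO plus EC80 beta-PEA response and 100% = DMSO alone without agonist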
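System: RD-HGA16 CHO cells with stable hTAAR1 and Gα16 | Probe or stimulus: EC80 β-phenethylamine stimulus | Dosing: 3 µM, single point | Times: Dye loading 75 min at 37 °C, then 30 min room temperature | Measured by: Fluo-8 calcium-sensitive fluorescence | Read-out basis: % inhibition of agonist calcium response | Replicates: n of 1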
GPR7 antagonist: antagonists of human GPR7 (neuropeptides B/W receptor 1) | P48145 | AID 1861 | 1.1% of 290,000 active | GPR7-expressing cells, fluorescence antagonist assay | inhibition, % at 4.4 µM; in the data active means inhibition above about 16%, passing the limit was not always enough;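 further: cells stimulated with the agonist NPW; 0% = agonist with vehicle and 100% = vehicle without agonist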
Target sequence (P48145 whole entry, looked up): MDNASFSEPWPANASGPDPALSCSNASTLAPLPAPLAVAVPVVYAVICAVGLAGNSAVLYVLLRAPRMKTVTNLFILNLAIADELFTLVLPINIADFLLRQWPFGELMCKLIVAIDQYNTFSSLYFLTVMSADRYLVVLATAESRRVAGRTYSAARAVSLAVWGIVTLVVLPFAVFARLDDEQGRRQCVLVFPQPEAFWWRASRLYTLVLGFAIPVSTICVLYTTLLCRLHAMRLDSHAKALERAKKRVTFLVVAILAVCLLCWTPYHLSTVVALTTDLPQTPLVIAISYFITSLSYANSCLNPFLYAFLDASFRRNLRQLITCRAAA
nonsel antag count: nonselective antagonism, TAAR1 counter-screen; shares compounds with TAAR1 antag; AID 651780; inhibition, % at 3 µM; counterscreen cell line, calcium fluorescence, antagonist mode; 77% of 2,400 active; in the data active means inhibition above about 22%;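 further: CHO-Ga16 host cells stimulated with ATP at an EC80 level; 0% = agonist EC80 plus vehicle and 100% = vehicle without agonist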
TAAR1 ant conf: human TAAR1 antagonism, confirmed. shares compounds with TAAR1 antag. TAAR1-expressing cells, fluorescence antagonist read-out. inhibition, % at 3 µM. 40% of 2,400 active. AID 651785; in the data active means inhibition above about 49%;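 further: CHO-Ga16 host cells challenged with agonist PEA near its EC80; 0% = agonist at EC80 plus vehicle and 100% = vehicle with no agonist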
Ga16 ag counter: nonselective Ga16 agonism, counter-screen; shares compounds with TAAR1 antag; Ga16-expressing cells, calcium fluorescence, agonist counterscreen; activation, % at 3 µM; 18% of 2,400 active; AID 651953; in the data active means activation above about 12%;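 further: 0% = vehicle wells and 100% = saturating stimulus response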
TAAR1 ag counter: counter-screen for human TAAR1 antagonists: TAAR1 agonists; shares compounds with TAAR1 antag; hTAAR1 cell line, fluorescence activation, agonist mode; activation, % at 3 µM; 2% of 2,400 active; in the data active means activation above about 37%;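 further: CHO cells stably expressing TAAR1 with calcium dye readout; 0% = DMSO vehicle and 100% = full agonist response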
Starred values were filed as active, the others as inactive; x = no result shown.

SMILES	TAAR1 agonist	OX1R antag-1	OX1R antag-2	CHO parental Ca	TAAR1 antag	GPR7 antagonist	nonsel antag count	TAAR1 ant conf	Ga16 ag counter	TAAR1 ag counter
O=C(NCCc1ccc(F)cc1)C(=O)NCC1CCCN1S(=O)(=O)c1ccccc1 (stereo not given)	16.3	3.9	57.6*	-24.4	64.8*	x	27.3*	51.1*	10.2	14.4
COc1ccc(NC(=O)c2cccc(NC(=O)c3ccccc3)c2)c(OC)c1	8.0	-22.5	11.6	-17.0	17.2	-9.1	x	x	x	x
Cn1c(CSCc2ccc(Cl)cc2)nnc1SCC(=O)Nc1nccs1	25.3	21.4	22.8	8.3	61.5*	-8.2	42.3*	55.9*	16.9*	19.5
COCC(=O)N1C[C@@H](C)[C@@H](OC)CN(C)C(=O)c2ccc(NC(=O)c3cnccn3)cc2OC[C@H]1C	2.9	x	x	x	-10.4	x	x	x	x	x
N#Cc1cccc(NC(=O)c2cc(C3CCCCN3C(=O)CCCc3ccccc3)on2)c1 (stereo not given)	10.2	x	x	x	61.3*	x	34.3*	53.9*	11.1	14.2
CCCC1NC(=O)c2cc3ccccc3cc2-n2c1nc1cc(Cl)ccc1c2=O (stereo not given)	-1.0	x	x	x	25.9	x	x	x	x	x
CC(=O)Nc1ccc(NC(=O)c2ccc(-c3c(C)noc3C)c3ccoc23)cc1	6.3	x	x	x	-7.3	x	x	x	x	x
c1ccc2[nH]c(-c3cnco3)cc2c1	1.5	-8.6	7.6	-0.7	9.0	-2.2	x	x	x	x
COc1cccc(/C=C(/C(=O)OCC(N)=O)c2ccccc2)c1	10.3	-7.8	-0.8	-14.4	105.0*	-12.7	1.1	-2.5	2.0	4.9
N#CCCn1c(C2CCCCC2)nc2ccccc21	12.7	-20.1	18.7	-5.9	3.7	9.3	x	x	x	x
O=C(CNS(=O)(=O)c1ccccc1)OCC(=O)c1ccc(Br)cc1	5.9	6.6	10.3	3.7	-11.5	-8.9	x	x	x	x
COC(=O)c1ccc(N2CCOCC2)c(NC(=O)c2cccnc2)c1	-0.4	-1.1	18.0	9.5	-12.2	-4.5	x	x	x	x
COc1cccc(NC(=O)N2CCN(c3nc(-c4cccc(OC)c4)cs3)CC2)c1	2.6	-20.5	5.1	4.2	73.2*	-6.8	35.0*	43.3	6.8	1.1
Oc1ccc(Br)cc1/C=N/n1c(C2CCCCC2)n[nH]c1=S	-1.8	-0.6	-0.4	18.7	-9.2	-4.8	x	x	x	x
CSCCC(NC(=O)COc1ccccc1)C(=O)N(C)CC(=O)Nc1ccc(Cl)cc1 (stereo not given)	6.2	-28.4	0.3	-18.2	-4.8	x	x	x	x	x
COc1ccccc1N1CCN(c2nc3ccccc3nc2C(C#N)C(=O)OC(C)C)CC1 (stereo not given)	1.8	-41.4	47.7	-18.9	72.7*	-8.6	10.5	47.9	2.5	4.2
N/C(=N\c1nc(CSc2nnnn2-c2ccccc2)cc(=O)[nH]1)Nc1ccccc1	16.0	-7.2	0.0	-13.4	28.2	-4.0	x	x	x	x
COc1ccc2[nH]c(=O)c(CN(CC3CCCO3)C(=O)Nc3ccc(F)cc3)cc2c1 (stereo not given)	24.1	x	x	x	80.8*	-0.5	51.6*	66.1*	16.2*	11.7
CCN(c1ccccc1)S(=O)(=O)c1ccc(OC)c(NC(=O)Cc2ccc(F)cc2)c1	-1.4	26.1	-2.9	13.7	103.6*	x	8.3	3.1	2.2	0.4
O=C(Cc1ccccc1)NNC(=O)c1ccc(NC(=O)c2ccccc2)cc1	4.3	-11.4	14.8	-12.2	12.5	-8.3	x	x	x	x
Clc1ccc(CN(Cc2ccccc2)C(c2cccs2)c2nnnn2C2CCCC2)cc1 (stereo not given)	2.3	-23.8	19.3	-30.5	-13.4	-2.2	x	x	x	x
CCOC(=O)c1sc(NC(=O)CSc2nc3c(c(=O)n2-c2ccc(F)cc2)SCC3)c(C(=O)OCC)c1C	x	x	x	x	x	-5.2	x	x	x	x
COc1ccc(CC(=O)Nc2cccc(-c3nnc(-c4ccc(C)cc4)o3)c2)cc1OC	23.9	-30.3	25.8	-9.2	82.0*	-9.5	52.6*	69.1*	17.2*	15.2
Cc1ccc(OCCNC(=O)c2cc(C(=O)NCCOc3ccc(C)cc3)cc([N+](=O)[O-])c2)cc1	10.0	20.1	4.9	14.8	34.3	-7.2	x	x	x	x
CCN(CC)S(=O)(=O)c1ccc(C(C)NCC(=O)Nc2ccccc2C(=O)NC2CC2)cc1 (stereo not given)	11.2	x	x	x	58.5*	x	32.8*	51.6*	9.1	8.9
SMILES	TAAR1 agonist	OX1R antag-1	OX1R antag-2	CHO parental Ca	TAAR1 antag	GPR7 antagonist	nonsel antag count	TAAR1 ant conf	Ga16 ag counter	TAAR1 ag counter
CCOC(=O)C1CCCN(C(=O)CSCc2ccccc2)C1 (stereo not given)	4.8	-17.1	9.6	-22.8	1.8	-3.6	x	x	x	x
Cc1cccc(OCC(O)Cn2c(N3CCCCC3)nc3c2c(=O)n(C)c(=O)n3C)c1 (stereo not given)	11.9	-12.2	12.1	-14.6	63.6*	-7.5	29.8*	42.1	7.8	9.9
O=C(Cc1cccc(NC(=O)C2CCCN(C(=O)C3CCCC3)C2)c1)Nc1cccc(C(=O)N2CCOCC2)c1 (stereo not given)	2.1	x	x	x	-11.5	x	x	x	x	x
C=CC[C@H](CC(=O)NCCO)C(=O)N[C@H](COC(=O)[C@H](CC=C)CC(=O)OC(C)(C)C)Cc1c[nH]c2ccccc12	10.3	-10.5	4.0	-24.7	49.0*	x	21.3	41.0	6.6	7.9
COc1ccc(S(=O)(=O)N(CC(=O)Nc2ccc3c(c2)OCO3)c2ccccc2OC)cc1	13.9	-2.1	13.7	-3.6	68.9*	-6.3	27.1*	56.2*	5.6	6.0
CNC(=O)c1cccc(NC(=O)c2ccccc2OCc2ccccc2)c1	21.8	15.7	18.3	-9.8	54.4*	-9.0	20.5	37.0	6.2	15.7
Cc1cc(/C=N\NC(=O)c2cccs2)c(C)n1-c1ccc2ncccc2c1	10.1	8.5	38.0	-27.5	102.5*	19.1	33.9*	98.1*	12.0*	11.6
COc1ccc(CCNC(=O)CC(=O)N/N=C/c2ccc(C(=O)O)cc2)cc1OC	2.0	-19.4	9.4	-6.7	-10.2	-1.3	x	x	x	x
Cc1ccnc(SCCn2c(N3CCCCC3)nc3c2c(=O)[nH]c(=O)n3C)n1	x	x	x	x	x	0.7	x	x	x	x

Assay outcomes as filed in PubChem.
